In test [1] the test system is Aspergillus niger. The test can be described thus: Antifungal activity against Aspergillus niger. The test is classed as functional. A digest of the protocol: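 Disk diffusion assay measuring growth inhibition of Aspergillus niger, run by an earlier published method. The zone of inhibition is reported as an area rather than a diameter.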
Test [2] relates to A2780. The test can be described thus: Cytotoxicity against human A2780 cells after 72 hrs by MTS method. Conditions: A2780, 72 h. In kind it is functional, cell-based. The essentials:
(§1)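 Cells grown in McCoy's 5A with 10% heat-inactivated fetal bovine serum and seeded 24 h before dosing. Serially diluted compound was added, then incubated 72 h at 37 °C. MTS with phenazine methosulfate was added for 3 h more, and absorbance at 492 nm gave survival relative to untreated controls. IC50 was taken from six-point curves (5-fold dilutions), each point in duplicate.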

In test [3] the test system is HCT-116. The test can be described thus: Cytotoxicity against human HCT116 cells after 72 hrs by MTS method. Conditions: HCT-116, 72 h. In kind it is functional, cell-based. The essentials:
as §1

Test [4] concerns LX-1. The test can be described thus: Cytotoxicity against human LX1 cells after 72 hrs by MTS method. Conditions: LX-1, 72 h. The test is classed as functional, cell-based. A digest of the protocol: as §1
For test [5], the system named is KB. The test can be described thus: Cytotoxicity against human KB cells after 72 hrs by MTS method. In kind it is functional, cell-based.

≈ marks a conversion by molar mass, not a printed value.

Regarding `C[C@@H]1[C@H](O)[C@@H](C)/C=C/C=C/C=C/C=C/C=C/C=C/C=C/[C@H](O[C@@H]2O[C@H](C)[C@@H](O)[C@H](N)[C@@H]2O)C[C@@H]2O[C@](O)(C[C@@H](O)C[C@@H](O)[C@H](O)CC[C@@H](O)C[C@@H](O)CC(=O)O[C@H]1C)C[C@H](O)[C@H]2C(=O)O` [AMPHOTERICIN B], the “inhibition zone (IZ)” value in test [1] was 254 mm2.

For `CC[C@@]1(O)C(=O)OCc2c1cc1n(c2=O)Cc2cc3ccccc3nc2-1` [CAMPTOTHECIN], the IC50 in test [2] came out at 4 nM; in test [3] it was 9 nM; in test [4], 120 nM.

On to `C=C/C(C)=C/C[C@]1(C)[C@H](C)C[C@H](O)[C@]23C(=C[C@@H](OC(=O)C(C)C)C[C@@H]12)[C@@H](OC(C)=O)O[C@H]3OC(C)=O` [CASEARVESTRIN A], for which the IC50 came out at 820 nM in test [2], 710 nM in test [3] and 540 nM in test [4]. In addition, a half-maximal response in test [5] (EC50) required 1.4 µg/mL (≈ 2.77 µM). In addition, in test [1], the “inhibition zone (IZ)” value amounted to 348 mm2.

For `C=C/C(C)=C/C[C@]1(C)[C@H](C)C[C@H](O)[C@]23C(=C[C@@H](OC(=O)C(C)CC)C[C@@H]12)[C@@H](OC(C)=O)O[C@H]3OC(C)=O` (some centres undefined) [CASEARVESTRIN B], the IC50 is 320 nM in test [2], 250 nM in test [3] and 200 nM in test [4]. Further, in test [5], the concentration giving a half-maximal response (EC50) came to 1.4 µg/mL (≈ 2.7 µM). The “inhibition zone (IZ)” value in test [1] was 296 mm2.

For `C=C/C(C)=C/C[C@]1(C)[C@H](C)C[C@H](O)[C@]23C(=C[C@@H](OC(=O)CCCCC)C[C@@H]12)[C@@H](OC(C)=O)O[C@H]3OC(C)=O` [CASEARVESTRIN C], the IC50 is 420 nM in test [2], 260 nM in test [3] and 290 nM in test [4]. The compound further came in with an EC50 in test [5] of 0.34 µg/mL (≈ 0.638 µM). In addition, the “inhibition zone (IZ)” value in test [1] is 177 mm2.

These data come from ChEMBL document CHEMBL1159312, “Novel bioactive clerodane diterpenoids from the leaves and twigs of Casearia sylvestris” (J Nat Prod, 2002).
